Assays:
[1] = tested on: Human immunodeficiency virus 1; test: Antiviral activity against HIV1 isolate 05-121787 assessed as inhibition of viral replication after 7 days by scintillation counting; assay type: functional, organism-based; conditions: Human immunodeficiency virus 1, isolate 05-121787, 168 h
[2] = tested on: Human immunodeficiency virus 1; test: Antiviral activity against HIV1 isolate 05-121786 assessed as inhibition of viral replication after 7 days by scintillation counting; assay type: functional, organism-based; conditions: Human immunodeficiency virus 1, isolate 05-121786, 168 h
[3] = tested on: Human immunodeficiency virus 1; test: Antiviral activity against HIV1 isolate 05-121777 assessed as inhibition of viral replication after 7 days by scintillation counting; assay type: functional, organism-based; conditions: Human immunodeficiency virus 1, isolate 05-121777, 168 h
[4] = tested on: Human immunodeficiency virus 1; test: Antiviral activity against HIV1 isolate 05-121783 assessed as inhibition of viral replication after 7 days by scintillation counting; assay type: functional, organism-based; conditions: Human immunodeficiency virus 1, isolate 05-121783, 168 h
[5] = Half life in mouse at 3 mg/kg, po administered as single dose by liquid chromatography-mass spectroscopy; assay type: ADME, organism-based; parameters: dose 3 mg/kg, route oral; conditions: in vivo
[6] = Oral bioavailability in rat at 3 mg/kg administered as single dose after 24 hrs by liquid chromatography-mass spectroscopy; assay type: ADME, organism-based; conditions: in vivo
[7] = tested on: Human immunodeficiency virus 1; test: Antiviral activity against HIV1 isolate 05-121794 assessed as inhibition of viral replication after 7 days by scintillation counting; assay type: functional, organism-based; conditions: Human immunodeficiency virus 1, isolate 05-121794, 168 h
PBMC = test: Cytotoxicity against human PBMC infected with HIV1 3B after 96 hrs by celltiter glow assay
[8] = tested on: Human immunodeficiency virus 1; test: Antiviral activity against HIV1 isolate 05-121772 assessed as inhibition of viral replication after 7 days by scintillation counting; assay type: functional, organism-based; conditions: Human immunodeficiency virus 1, isolate 05-121772, 168 h
[9] = Clearance in rat at 1 mg/kg, iv administered as single dose after 24 hrs by liquid chromatography-mass spectroscopy; assay type: ADME, organism-based; parameters: dose 1 mg/kg, route intravenous; conditions: in vivo
Outline: (§1)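 Single intravenous dose of 1 mg/kg. Plasma was sampled at serial times over 24 h and measured by LC-MS/MS. Clearance was derived by pharmacokinetic analysis.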

[10] = Volume of distribution at steady state in dog at 1 mg/kg, iv administered as single dose after 24 hrs by liquid chromatography-mass spectroscopy; assay type: ADME, organism-based, Canis lupus familiaris; parameters: dose 1 mg/kg, route intravenous; conditions: in vivo, read-out: Vdss
[11] = Clearance in monkey at 1 mg/kg, iv administered as single dose after 24 hrs by liquid chromatography-mass spectroscopy; assay type: ADME, organism-based, Macaca mulatta; parameters: dose 1 mg/kg, route intravenous; conditions: rhesus monkey, in vivo; outline: as §1
HEK293 = test: Cytotoxicity against HEK293 cells after 24 hrs by MTS assay; assay type: cell-based; conditions: Homo sapiens, HEK293, 24 h
Outline: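 Viability in the cell-cell fusion format (BacMam-transduced HEK-293 cells mixed with HOS cells). Compound was added to the cell mix, and viability was read after 24 h with MTS dye.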

[12] = tested on: Human immunodeficiency virus 1; test: Antiviral activity against HIV1 isolate 05-121792 assessed as inhibition of viral replication after 7 days by scintillation counting; assay type: functional, organism-based; conditions: Human immunodeficiency virus 1, isolate 05-121792, 168 h
[13] = tested on: Human immunodeficiency virus 1; test: Antiviral activity against HIV1 isolate 05-121780 assessed as inhibition of viral replication after 7 days by scintillation counting; assay type: functional, organism-based; conditions: Human immunodeficiency virus 1, isolate 05-121780, 168 h
[14] = biological target: C-X-C chemokine receptor type 4 (Homo sapiens) (UniProt P61073); test: Inhibition of CXCR4-mediated chemotaxis in SDF1-stimulated human U937 cells treated 15 mins before SDF1 challenge measured after 2 hrs by luminescence assay relative to control; assay type: cell-based; conditions: U-937
Sequence of C-X-C chemokine receptor type 4 (Homo sapiens) (P61073 whole entry): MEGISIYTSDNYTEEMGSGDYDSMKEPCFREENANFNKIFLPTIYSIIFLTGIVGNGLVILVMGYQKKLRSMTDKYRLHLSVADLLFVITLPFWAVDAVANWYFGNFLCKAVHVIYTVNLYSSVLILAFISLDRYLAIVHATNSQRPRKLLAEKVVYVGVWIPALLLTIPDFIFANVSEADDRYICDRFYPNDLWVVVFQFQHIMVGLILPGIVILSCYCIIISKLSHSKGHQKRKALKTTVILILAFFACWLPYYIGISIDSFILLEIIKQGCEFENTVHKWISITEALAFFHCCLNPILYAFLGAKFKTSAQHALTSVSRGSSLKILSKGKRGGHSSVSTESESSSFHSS
Outline: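 U937 cells (endogenous CXCR4) in RPMI with 2% FCS and 10 mM HEPES, 5 × 10^6 cells/ml, preincubated 15 min with compound, then placed above a 5.0 μm filter. The lower chamber held the same compound concentration plus SDF-1. Migration ran 2 h. Migrated cells were quantified by ATP luminescence. Viability was checked under identical conditions. For mode of action, SDF-1 concentration-response curves were run at increasing compound concentrations.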

[15] = tested on: Human immunodeficiency virus 1; test: Antiviral activity against HIV1 isolate 05-121796 assessed as inhibition of viral replication after 7 days by scintillation counting; assay type: functional, organism-based; conditions: Human immunodeficiency virus 1, isolate 05-121796, 168 h
[16] = tested on: Human immunodeficiency virus 1; test: Antiviral activity against HIV1 3B infected in human HOS cells after 72 hrs by luminescence assay in presence of 1 mg/ml alpha-acid glycoprotein; assay type: functional, organism-based; conditions: Human immunodeficiency virus 1, 3B
[17] = Oral bioavailability in dog at 3 mg/kg administered as single dose after 24 hrs by liquid chromatography-mass spectroscopy; assay type: ADME, organism-based, Canis lupus familiaris; conditions: in vivo
[18] = tested on: Human immunodeficiency virus 1; test: Antiviral activity against HIV1 isolate 05-121795 assessed as inhibition of viral replication after 7 days by scintillation counting; assay type: functional, organism-based; conditions: Human immunodeficiency virus 1, isolate 05-121795, 168 h
[19] = Half life in rat at 3 mg/kg, po administered as single dose by liquid chromatography-mass spectroscopy; assay type: ADME, organism-based; parameters: dose 3 mg/kg, route oral; conditions: in vivo
[20] = biological target: C-X-C chemokine receptor type 4 (Homo sapiens) (UniProt P61073); test: Antagonist activity at human CXCR4 expressed in HEK293 cells assessed as inhibition of SDF1-induced increase in intracellular calcium level treated 15 mins before agonist challenge measured after 1 hr by FLIPR assay relative to control; assay type: functional, cell-based
Outline: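 HEK-293 cells transiently transduced by BacMam with CXCR4 (MOI 50) and chimeric Gqi5 (MOI 12.5), plated 40,000 per well, left 24 h at 37°C for expression. Cells then loaded with calcium dye in DMEM/F-12 containing 2.5 mM probenecid and 0.1% BSA for 1 h at 37°C. Intracellular calcium read by FLIPR. For antagonism, compound was added 15 min before SDF-1, used at an EC80 concentration.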

[21] = tested on: Human immunodeficiency virus 1; test: Antiviral activity against HIV1 3B infected in human PBMC assessed as inhibition of viral replication after 7 days by scintillation counting; assay type: functional, organism-based; conditions: Human immunodeficiency virus 1, 3B, 168 h
Outline: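 PHA/IL-2-stimulated donor PBMCs at 4 × 10^6 cells/ml in RPMI with 20% FCS and 10% IL-2. Cells were pre-incubated with compound for 1 h, then infected with HIV-1 IIIB pre-mixed with compound for 7 days at 37°C. Supernatant reverse transcriptase was measured with poly(rA)·oligo(dT) and [3H]dTTP for 2 h, captured on DE-81 filters, and counted.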

[22] = tested on: Human immunodeficiency virus 1; test: Antiviral activity against HIV1 isolate 05-121797 assessed as inhibition of viral replication after 7 days by scintillation counting; assay type: functional, organism-based; conditions: Human immunodeficiency virus 1, isolate 05-121797, 168 h
[23] = biological target: Angiotensin-converting enzyme (Homo sapiens, UniProt P12821); test: Inhibition of ACE
Sequence of Angiotensin-converting enzyme (P12821 whole entry): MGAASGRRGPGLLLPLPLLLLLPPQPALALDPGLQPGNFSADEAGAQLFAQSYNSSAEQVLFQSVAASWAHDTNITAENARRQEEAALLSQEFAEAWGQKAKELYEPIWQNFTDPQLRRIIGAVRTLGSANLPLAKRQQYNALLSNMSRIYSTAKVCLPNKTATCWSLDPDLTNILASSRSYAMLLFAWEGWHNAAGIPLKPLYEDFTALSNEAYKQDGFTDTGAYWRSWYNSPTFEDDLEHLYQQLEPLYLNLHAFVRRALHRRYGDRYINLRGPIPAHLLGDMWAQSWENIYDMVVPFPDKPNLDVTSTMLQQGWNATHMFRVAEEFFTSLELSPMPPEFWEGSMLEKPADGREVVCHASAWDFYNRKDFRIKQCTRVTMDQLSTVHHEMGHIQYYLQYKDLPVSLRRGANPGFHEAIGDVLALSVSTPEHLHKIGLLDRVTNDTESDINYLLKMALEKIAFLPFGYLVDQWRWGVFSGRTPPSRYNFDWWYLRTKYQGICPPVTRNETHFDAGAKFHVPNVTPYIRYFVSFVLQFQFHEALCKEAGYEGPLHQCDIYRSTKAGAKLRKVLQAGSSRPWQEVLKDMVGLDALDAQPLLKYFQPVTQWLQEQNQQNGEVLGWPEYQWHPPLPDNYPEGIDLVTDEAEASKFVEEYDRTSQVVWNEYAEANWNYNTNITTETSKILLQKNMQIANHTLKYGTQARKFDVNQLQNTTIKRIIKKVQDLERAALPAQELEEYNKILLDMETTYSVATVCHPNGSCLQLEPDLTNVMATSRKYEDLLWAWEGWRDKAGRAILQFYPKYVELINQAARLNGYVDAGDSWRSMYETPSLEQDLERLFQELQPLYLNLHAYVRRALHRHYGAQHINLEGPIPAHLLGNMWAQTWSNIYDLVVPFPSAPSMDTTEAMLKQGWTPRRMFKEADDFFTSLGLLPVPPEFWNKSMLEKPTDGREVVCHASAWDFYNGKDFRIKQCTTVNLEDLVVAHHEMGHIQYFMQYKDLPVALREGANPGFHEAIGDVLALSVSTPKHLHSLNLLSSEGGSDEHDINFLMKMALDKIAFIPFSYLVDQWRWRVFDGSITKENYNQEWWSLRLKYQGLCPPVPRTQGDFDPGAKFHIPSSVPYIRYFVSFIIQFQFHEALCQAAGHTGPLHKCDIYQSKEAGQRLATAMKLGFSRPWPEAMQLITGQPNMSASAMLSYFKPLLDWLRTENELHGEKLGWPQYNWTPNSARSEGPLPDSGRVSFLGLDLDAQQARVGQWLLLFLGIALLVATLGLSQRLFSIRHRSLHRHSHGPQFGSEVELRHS

[24] = Oral bioavailability in monkey at 3 mg/kg administered as single dose after 24 hrs by liquid chromatography-mass spectroscopy; assay type: ADME, organism-based, Macaca mulatta; conditions: rhesus monkey, in vivo
[25] = tested on: Human immunodeficiency virus 1; test: Antiviral activity against HIV1 3B infected in human HOS cells after 72 hrs by luminescence assay in presence of alpha-acid glycoprotein and human serum albumin; assay type: functional, organism-based; conditions: Human immunodeficiency virus 1, 3B
Outline: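 HOS LTR-luciferase viral assay (1 h compound pre-incubation, virus plus compound, 72 h, 37°C, luminescence) run with human serum albumin (45 mg/ml) with or without α-acid glycoprotein (1 mg/ml). Protein-free IC50 served as baseline for fold shift.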

[26] = Half life in monkey at 3 mg/kg, po administered as single dose by liquid chromatography-mass spectroscopy; assay type: ADME, organism-based, Macaca mulatta; parameters: dose 3 mg/kg, route oral; conditions: rhesus monkey, in vivo
Outline: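 Single oral dose of 3 mg/kg. Plasma was sampled at serial times over 24 h and measured by LC-MS/MS. Half-life was derived by pharmacokinetic analysis.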

In the case of `CN1CCN(c2cccc3nc(CN(C)[C@H]4CCCc5cccnc54)c(CO)n23)CC1`, the IC50 [1] is reported as 1 nM, the IC50 [2] is reported as 1 nM and the IC50 [3] is reported as 1 nM. It also gave an IC50 [4] of 1 nM, a half-life [5] of 4.1 h and a bioavailability [6] of 21%. The IC50 [7] was 1 nM, the IC50 (PBMC) was over 1000 nM and the IC50 [8] was 1 nM. It also gave a clearance [9] of 4.5 mL/min/kg, a Vd [10] of 5.3 L/kg and a clearance [11] of 5.8 mL/min/kg. It also gave an IC50 (HEK293) of over 1000 nM, an IC50 [12] of 1 nM and an IC50 [13] of 1 nM. It also gave an inhibition [14] of 109%, an IC50 [15] of 1 nM and an IC50 [16] of 2.87 nM. The bioavailability [17] was 21%, the IC50 [18] was 1 nM and the half-life [19] was 8.6 h. The inhibition [20] was 110%, the IC50 [21] was 4.6 nM and the IC50 [22] was 1 nM. The IC50 [23] was 193 nM, the bioavailability [24] was 17% and the IC50 [25] was 3.14 nM. It also gave a half-life [26] of over 12 h.

From ChEMBL document CHEMBL1240366, “Blockade of X4-tropic HIV-1 cellular entry by GSK812397, a potent noncompetitive CXCR4 receptor antagonist” (Antimicrob Agents Chemother, 2010)
